According to ChEMBL document CHEMBL3576866, “Discovery of a Cyclic Boronic Acid β-Lactamase Inhibitor (RPX7009) with Utility vs Class A Serine Carbapenemases” (J Med Chem, 2015):

Assays:
[1] = biological target: Beta lactamase TEM-1 (Klebsiella pneumoniae) (UniProt Q7B899); experiment: Inhibition of Klebsiella pneumoniae KP1084 TEM-1 assessed as biapenem MIC at 4 ug/ml by broth microdilution method
[2] = biological target: Carbapenem-hydrolyzing beta-lactamase KPC (Klebsiella pneumoniae) (UniProt Q9F663); experiment: Inhibition of Klebsiella pneumoniae KP1083 KPC-3 assessed as meropenem MIC at 4 ug/ml by broth microdilution method
Chain of Carbapenem-hydrolyzing beta-lactamase KPC (Klebsiella pneumoniae) (Q9F663 whole entry): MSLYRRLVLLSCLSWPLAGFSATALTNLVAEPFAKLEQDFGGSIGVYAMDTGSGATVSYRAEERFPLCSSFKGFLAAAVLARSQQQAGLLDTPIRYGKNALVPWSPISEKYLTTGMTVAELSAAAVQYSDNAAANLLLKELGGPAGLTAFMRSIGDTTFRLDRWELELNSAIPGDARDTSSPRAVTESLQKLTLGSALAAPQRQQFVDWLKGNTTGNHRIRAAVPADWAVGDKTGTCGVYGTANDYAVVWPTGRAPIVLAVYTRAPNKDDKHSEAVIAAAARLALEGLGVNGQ
Outline: (§1)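 CLSI broth microdilution (M07-A9, 2012) MIC of the carbapenem against clinical serine carbapenemase-producing strain, tested alone and with the inhibitor held at a fixed 4 μg/mL.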

[3] = biological target: T1, Beta-lactamase SHV-1 (Klebsiella pneumoniae) (UniProt P0AD64); experiment: Inhibition of Klebsiella pneumoniae KP1082 SHV-1 assessed as meropenem MIC at 4 ug/ml by broth microdilution method; outline: as §1
T1 sequence (whole entry): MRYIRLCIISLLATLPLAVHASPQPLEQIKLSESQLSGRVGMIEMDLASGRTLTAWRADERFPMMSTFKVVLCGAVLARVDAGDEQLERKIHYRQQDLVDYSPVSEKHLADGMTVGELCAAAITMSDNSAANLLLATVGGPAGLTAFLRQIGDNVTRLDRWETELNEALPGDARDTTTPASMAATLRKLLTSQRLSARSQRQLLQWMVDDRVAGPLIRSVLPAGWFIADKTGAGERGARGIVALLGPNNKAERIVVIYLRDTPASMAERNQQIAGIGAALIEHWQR

[4] = biological target: Beta lactamase TEM-1 (Klebsiella pneumoniae) (UniProt Q7B899); experiment: Inhibition of Klebsiella pneumoniae KP1004 TEM-1 assessed as meropenem MIC at 4 ug/ml by broth microdilution method; outline: as §1
Klebsiella pneumoniae [5] = experiment: Inhibition of Klebsiella pneumoniae KP1004 KPC-2 assessed as meropenem MIC at 4 ug/ml by broth microdilution method; outline: as §1
Klebsiella oxytoca [6] = experiment: Inhibition of Klebsiella oxytoca KX1019 OXA-2 assessed as meropenem MIC at 4 ug/ml by broth microdilution method
[7] = biological target: Beta lactamase TEM-1 (Klebsiella pneumoniae) (UniProt Q7B899); experiment: Inhibition of Klebsiella pneumoniae KP1087 TEM-1 assessed as meropenem MIC at 4 ug/ml by broth microdilution method; outline: as §1
[8] = biological target: Beta lactamase TEM-1 (Klebsiella pneumoniae) (UniProt Q7B899); experiment: Inhibition of Klebsiella pneumoniae KP1084 TEM-1 assessed as meropenem MIC at 4 ug/ml by broth microdilution method; outline: as §1
Prothrombin = Prothrombin (Homo sapiens, UniProt P00734); experiment: Inhibition of thrombin (unknown origin) using Benz-FVR-AMC as substrate preincubated for 10 mins followed by substrate addition measured for 30 mins by spectrophotometric analysis
Outline: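 Thrombin, from a commercial source, in 20 mM Tris-HCl, pH 8, 150 mM NaCl, 2.5 mM CaCl2. Preincubated with inhibitor at various concentrations for 10 min at 37 °C. Benz-FVR-AMC (listed at 10 μM) was then added and the signal monitored for 30 min. Rates were relative to untreated; IC50 is the concentration giving 50% inhibition.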

[9] = biological target: Tissue-type plasminogen activator (Homo sapiens, UniProt P00750); experiment: Inhibition of tissue plasminogen activator (unknown origin) using GK-pNA as substrate preincubated for 10 mins followed by substrate addition measured for 30 mins by spectrophotometric analysis
Chain of Tissue-type plasminogen activator (P00750 whole entry): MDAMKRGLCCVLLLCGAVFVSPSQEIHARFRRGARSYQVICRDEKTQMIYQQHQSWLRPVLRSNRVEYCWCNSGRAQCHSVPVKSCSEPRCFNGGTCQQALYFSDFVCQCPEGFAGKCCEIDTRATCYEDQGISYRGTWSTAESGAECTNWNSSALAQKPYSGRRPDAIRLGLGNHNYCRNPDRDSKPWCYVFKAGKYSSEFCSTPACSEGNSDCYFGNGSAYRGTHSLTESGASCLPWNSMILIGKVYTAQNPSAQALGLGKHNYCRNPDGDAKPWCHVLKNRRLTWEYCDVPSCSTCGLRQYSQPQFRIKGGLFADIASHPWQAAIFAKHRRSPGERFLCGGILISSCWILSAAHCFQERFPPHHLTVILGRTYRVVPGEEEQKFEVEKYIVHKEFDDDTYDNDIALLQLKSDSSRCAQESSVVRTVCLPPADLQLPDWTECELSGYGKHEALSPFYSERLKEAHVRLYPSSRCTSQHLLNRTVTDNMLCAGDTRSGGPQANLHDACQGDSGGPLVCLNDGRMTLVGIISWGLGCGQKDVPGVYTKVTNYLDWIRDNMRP
Outline: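 Tissue plasminogen activator (commercial) in 30 mM Tris-HCl, pH 8.5, 30 mM imidazole, 130 mM NaCl. Incubated with inhibitor at several concentrations for 10 min at 37 °C. GK-pNA (listed at 100 μM) was added and absorbance followed for 30 min. Rates were relative to a no-treatment control; IC50 is the concentration giving 50% inhibition.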

[10] = Half life in rat at 300 mg/kg, iv administered as 0.5 hrs infusion by HPLC-MS method; format: ADME, organism-based; conditions: in vivo
[11] = Volume of distribution in rat at 1000 mg/kg, iv administered as 0.5 hrs infusion by HPLC-MS method; format: ADME, organism-based; conditions: in vivo
Mus musculus = experiment: Toxicity in Swiss webster neutropenic mouse lung infection model up to 1000 mg/kg, administered every 2 hrs starting at 2 hrs; format: organism-based; conditions: in vivo
[12] = biological target: Beta-lactamase (Enterobacter cloacae) (UniProt P05364); experiment: Inhibition of Enterobacter cloacae ECL1002 AmpC assessed as cefepime MIC at 4 ug/ml by broth microdilution method
Chain of Beta-lactamase (Enterobacter cloacae) (P05364 21-381 limits assumed): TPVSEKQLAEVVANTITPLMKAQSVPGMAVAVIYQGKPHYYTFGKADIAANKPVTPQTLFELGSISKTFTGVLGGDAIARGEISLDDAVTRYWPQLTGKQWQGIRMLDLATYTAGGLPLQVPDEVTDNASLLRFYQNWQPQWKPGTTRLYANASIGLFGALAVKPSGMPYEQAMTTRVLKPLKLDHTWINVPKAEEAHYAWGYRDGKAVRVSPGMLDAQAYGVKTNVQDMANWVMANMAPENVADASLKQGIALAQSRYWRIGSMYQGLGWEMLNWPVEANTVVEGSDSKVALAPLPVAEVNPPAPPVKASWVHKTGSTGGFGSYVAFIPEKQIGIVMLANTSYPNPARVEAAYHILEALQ

[13] = biological target: Beta-lactamase TEM (Enterobacter cloacae) (UniProt Q6W9J1); experiment: Inhibition of Enterobacter cloacae ECL1058 TEM-1 assessed as biapenem MIC at 4 ug/ml by broth microdilution method
Chain of Beta-lactamase TEM (Enterobacter cloacae) (Q6W9J1 as listed by the source): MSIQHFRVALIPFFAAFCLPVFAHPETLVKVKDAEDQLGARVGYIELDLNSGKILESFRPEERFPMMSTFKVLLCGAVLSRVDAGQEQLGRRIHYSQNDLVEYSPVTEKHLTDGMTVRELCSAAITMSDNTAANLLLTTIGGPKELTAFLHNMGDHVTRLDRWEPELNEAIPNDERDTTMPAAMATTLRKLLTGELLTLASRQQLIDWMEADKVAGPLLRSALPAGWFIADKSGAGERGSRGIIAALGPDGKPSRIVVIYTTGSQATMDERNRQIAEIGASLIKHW

Klebsiella pneumoniae [14] = experiment: Inhibition of Klebsiella pneumoniae KP1004 SHV-11 assessed as biapenem MIC at 4 ug/ml by broth microdilution method; outline: as §1
Klebsiella pneumoniae [15] = experiment: Inhibition of Klebsiella pneumoniae KP1008 KPC-2 assessed as biapenem MIC at 4 ug/ml by broth microdilution method; outline: as §1
[16] = biological target: Beta lactamase TEM-1 (Klebsiella pneumoniae) (UniProt Q7B899); experiment: Inhibition of Klebsiella pneumoniae KP1083 TEM-1 assessed as biapenem MIC at 4 ug/ml by broth microdilution method; outline: as §1
Klebsiella pneumoniae [17] = experiment: Inhibition of Klebsiella pneumoniae KP1084 SHV-11 assessed as ertapenem MIC at 4 ug/ml by broth microdilution method; outline: as §1
Klebsiella pneumoniae [18] = experiment: Inhibition of Klebsiella pneumoniae KP1008 KPC-2 assessed as imipenem MIC at 4 ug/ml by broth microdilution method; outline: as §1
[19] = biological target: Beta lactamase TEM-1 (Klebsiella pneumoniae) (UniProt Q7B899); experiment: Inhibition of Klebsiella pneumoniae KP1083 TEM-1 assessed as imipenem MIC at 4 ug/ml by broth microdilution method
[20] = biological target: Carbapenem-hydrolyzing beta-lactamase KPC (Klebsiella oxytoca) (UniProt Q848S6); experiment: Inhibition of Klebsiella oxytoca KX1017 KPC-2 assessed as ertapenem MIC at 4 ug/ml by broth microdilution method
Chain of Carbapenem-hydrolyzing beta-lactamase KPC (Klebsiella oxytoca) (Q848S6 whole entry): as the sequence (Q9F663 whole entry) above

Klebsiella pneumoniae [21] = experiment: Inhibition of Klebsiella pneumoniae KP1087 SHV-11 assessed as imipenem MIC at 4 ug/ml by broth microdilution method
Outline: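 CLSI broth microdilution (M07-A9) against clinical K. pneumoniae strain KP1087 (KPC-2, CTX-M-15, SHV-11, TEM-1); carbapenem MIC (μg/mL) read with the inhibitor held at a fixed 4 μg/mL, alongside carbapenem alone.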

[22] = biological target: Carbapenem-hydrolyzing beta-lactamase KPC (Klebsiella oxytoca) (UniProt Q848S6); experiment: Inhibition of Klebsiella oxytoca KX1019 KPC-2 assessed as imipenem MIC at 4 ug/ml by broth microdilution method
Klebsiella oxytoca [23] = experiment: Inhibition of Klebsiella oxytoca KX1019 OXA-2 assessed as imipenem MIC at 4 ug/ml by broth microdilution method
Klebsiella pneumoniae [24] = experiment: Inhibition of Klebsiella pneumoniae KP1004 KPC-2 assessed as imipenem MIC at 4 ug/ml by broth microdilution method; outline: as §1
Escherichia coli = experiment: Inhibition of Escherichia coli EC1011 TEM-26 assessed as cefepime MIC at 4 ug/ml by broth microdilution method
Outline: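 CLSI broth microdilution (M07-A9) against clinical strains expressing serine β-lactamases.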

Chain of Beta lactamase TEM-1 (Klebsiella pneumoniae) (Q7B899 as listed by the source): as the sequence (Q6W9J1 as listed by the source) above

## O=C(O)C[C@@H]1CC[C@H](NC(=O)Cc2cccs2)B(O)O1 [VABORBACTAM]
[1]
  MIC: 0.25 µg/mL
[2]
  MIC: < 0.06 µg/mL
[3]
  MIC: < 0.06 µg/mL
[4]
  MIC: < 0.06 µg/mL
Klebsiella pneumoniae [5]
  MIC: ≤ 0.06 µg/mL
Klebsiella oxytoca [6]
  MIC: < 0.06 µg/mL
[7]
  MIC: 1 µg/mL
[8]
  MIC: 0.5 µg/mL
Prothrombin
  IC50: > 1 mM
[9]
  IC50: > 1 mM
[10]
  half-life: 15.6 min
[11]
  Vd: 0.55 L/kg
Mus musculus
  Activity: Non-toxic
[12]
  MIC: 0.5 µg/mL
[13]
  MIC: < 0.06 µg/mL
Klebsiella pneumoniae [14]
  MIC: ≤ 0.06 µg/mL
Klebsiella pneumoniae [15]
  MIC: ≤ 0.06 µg/mL
[16]
  MIC: < 0.06 µg/mL
Klebsiella pneumoniae [17]
  MIC: 4 µg/mL
Klebsiella pneumoniae [18]
  MIC: ≤ 0.06 µg/mL
[19]
  MIC: 0.13 µg/mL
[20]
  MIC: 0.25 µg/mL
Klebsiella pneumoniae [21]
  MIC: 0.25 µg/mL
[22]
  MIC: 0.13 µg/mL
Klebsiella oxytoca [23]
  MIC: 0.13 µg/mL
Klebsiella pneumoniae [24]
  MIC: ≤ 0.06 µg/mL
Escherichia coli
  MIC: 2 µg/mL
